Experiments:
Culicidae [1] = experiment: Percentage of Plasmodium berghei ANKA infected Anopheles stephensi mosquitos after treatment with the compound at a dosage of 0 umol.1/kg; assay type: functional
Procedure, shortened: (§1)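 BalbC mice were infected ip with 10⁷ P. berghei ANKA-parasitized erythrocytes. After 4 days, gametocytes and exflagellation were confirmed on Giemsa smears, and mice were randomized into groups of six. Each received a single ip dose (10 or 50 µmol/kg; controls given PBS). 2 h later, anesthetized mice were placed on Anopheles stephensi cages. Read-outs: % mosquitoes with oocysts, and mean oocysts per infected mosquito (SE).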

[2] = Mean number of Plasmodium berghei ANKA […] production in Anopheles stephensi mosquito after treatment with the compound at a dosage 0 umol.1/kg; assay type: functional, Culicidae; procedure, shortened: as §1
[3] = Mean number of Plasmodium berghei ANKA […] production in Anopheles stephensi mosquito after treatment with the compound at a dosage 10 umol.1/kg; assay type: functional, Culicidae; procedure, shortened: as §1
[4] = Mean number of Plasmodium berghei ANKA […] production in Anopheles stephensi mosquito after treatment with the compound at a dosage 50 umol.1/kg; assay type: functional, Culicidae; procedure, shortened: as §1
Culicidae [5] = experiment: Percentage of Plasmodium berghei ANKA infected Anopheles stephensi mosquitos after treatment with the compound at a dosage of 10 umol.1/kg; assay type: functional; procedure, shortened: as §1
Culicidae [6] = experiment: Percentage of Plasmodium berghei ANKA infected Anopheles stephensi mosquitos after treatment with the compound at a dosage of 50 umol.1/kg; assay type: functional; procedure, shortened: as §1
[7] = Percent hydrolysis to the corresponding amino acid product 3, in pH 7.4 phosphate buffer at 37C after 3 days of treatment with the compound; assay type: ADME, Homo sapiens; conditions: read-out: Hydrolysis
Procedure, shortened: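 Hydrolysis followed in pH 7.4 phosphate saline buffer at 37 °C. Substrate and amino acid product were measured by reversed-phase HPLC (pH 4.75 sodium acetate/acetonitrile gradient with triethylamine). Reported as % conversion after 3 days and as half-life in days.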

[8] = Percent hydrolysis to the corresponding amino acid product 3, in 80% human plasma at 37C after 3 days of treatment with the compound; assay type: ADME, cell-free; conditions: 72 h
Procedure, shortened: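 Aliquots were quenched in acetonitrile and centrifuged. Supernatant went to reversed-phase HPLC (pH 4.75 sodium acetate/acetonitrile gradient with triethylamine) for substrate and amino acid product. Reported as % hydrolysis after 3 days.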

| Structure (SMILES) | Infectedmosquitoes (Culicidae [1]) | Activity [2] | Activity [3] | Activity [4] | Infectedmosquitoes (Culicidae [5]) | Infectedmosquitoes (Culicidae [6]) | degraded at 72 h [7] | Hydrolysis [8] |
| --- | --- | --- | --- | --- | --- | --- | --- | --- |
| COc1cc(NC(C)CCCN)c2ncccc2c1 (stereo not drawn) [PRIMAQUINE] | 0% | 83.2 | 2.6 | 0 | 10% | 50% |  |  |
| COc1cc(NC(C)CCCN2C(=O)[C@H](Cc3ccccc3)NC23CCCCC3)c2ncccc2c1 (stereo partly drawn) |  | 83.2 | 71 | 0 | 83% | 0% |  |  |
| COc1cc(NC(C)CCCN2C(=O)[C@H](Cc3ccccc3)NC2(C)C)c2ncccc2c1 (stereo partly drawn) |  | 66.1 | 61.2 | 0 | 76% | 0% | 6% |  |
| COc1cc(NC(C)CCCN2C(=O)[C@H](C(C)C)NC23CCCCC3)c2ncccc2c1 (stereo partly drawn) |  | 51 | 61.1 | 0.4 | 85% | 25% | 8% |  |
| COc1cc(NC(C)CCCN2C(=O)[C@H](C(C)C)NC2(C)C)c2ncccc2c1 (stereo partly drawn) |  | 105 | 5 | 0.9 | 25% | 5% |  |  |
| COc1cc(NC(C)CCCN2C(=O)[C@H](C)NC23CCCCC3)c2ncccc2c1 (stereo partly drawn) |  | 83.2 | 0.8 | 0 | 20% | 0% |  | 9% |
| COc1cc(NC(C)CCCN2C(=O)[C@H](Cc3ccccc3)NC23CCCCCC3)c2ncccc2c1 (stereo partly drawn) |  | 120 | 78.9 | 0 | 90% | 0% | 10% |  |
| COc1cc(NC(C)CCCN2C(=O)[C@H](CC(C)C)NC2(C)C)c2ncccc2c1 (stereo partly drawn) |  | 120 | 13.7 | 1 | 30% | 20% | 10% |  |
| COc1cc(NC(C)CCCN2C(=O)CNC23CCCCC3)c2ncccc2c1 (stereo not drawn) | 65% | 105 | 7.4 | 0 | 25% | 0% |  |  |
| COc1cc(NC(C)CCCN2C(=O)[C@H](C(C)C)NC23CCCCCC3)c2ncccc2c1 (stereo partly drawn) |  | 120 | 17.7 |  | 65% |  |  |  |
| COc1cc(NC(C)CCCN2C(=O)[C@H](Cc3ccccc3)NC23CCCC3)c2ncccc2c1 (stereo partly drawn) |  | 66.1 | 51.6 | 0 | 65% | 0% |  | 3% |
| COc1cc(NC(C)CCCN2C(=O)[C@H](C(C)C)NC23CCCC3)c2ncccc2c1 (stereo partly drawn) |  | 51 | 4.2 | 0.5 | 35% | 15% |  | 5% |
| COc1cc(NC(C)CCCN2C(=O)CNC2(C)C)c2ncccc2c1 (stereo not drawn) |  | 105 | 6.1 | 0 | 21% | 0% |  | 16% |
